Data reported in ChEMBL document CHEMBL5055635, “High-Throughput Crystallography Reveals Boron-Containing Inhibitors of a Penicillin-Binding Protein with Di- and Tricovalent Binding Modes” (J Med Chem, 2021).
Active and inactive are the calls of the source. The calls are words filed in the database; no cut-off is given here.

Columns and labels:
[1] = test system: Pseudomonas aeruginosa; assay: Antimicrobial activity against permeabilized Pseudomonas aeruginosa assessed as bacterial growth inhibition incubated for 18 hrs by CLSI protocol based broth microdilution method; assay type: functional; conditions: dose 150 µM
[2] = test system: Pseudomonas aeruginosa; assay: Antimicrobial activity against Pseudomonas aeruginosa PAO1 assessed as bacterial growth inhibition incubated for 18 hrs by CLSI protocol based broth microdilution method; assay type: functional
[3] = test system: Escherichia coli; assay: Antimicrobial activity against Escherichia coli […] assessed as bacterial growth inhibition incubated for 18 hrs by CLSI protocol based broth microdilution method; assay type: functional
[4] = test system: Pseudomonas aeruginosa; assay: Inhibition of Pseudomonas aeruginosa PBP3 using bocillin FL as a fluorogenic substrate assessed as residual activity at 100 uM preincubated for 1 hr followed by substrate addition measured after 30 mins by fluorescence anisotropy assay relative to control
Summary of the method: (§1)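 Purified PBP (60 nM) preincubated with compound for 1 h at 30 °C in 100 mM sodium phosphate pH 7 with 0.01% Triton. BOCILLIN FL (30 nM) was then added, and fluorescence anisotropy was read after 30 min. Residual activity is the percentage of the uninhibited control. Run in triplicate.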

[5] = test system: Pseudomonas aeruginosa; assay: Inhibition of Pseudomonas aeruginosa PBP3 using (2-((benzoyl-D-alanyl)thio)acetic acid) as a substrate assessed as residual activity by measuring substrate turnover at 100 uM incubated for 1 hr followed by substrate addition by absorbance based assay relative to control
Summary of the method: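 PaPBP3 (400 nM; 200 nM final) incubated with compound for 1 h at 30 °C in 100 mM sodium phosphate pH 7 with 0.01% Triton. S2d and DTNB (1 mM each, final) were then added, and A412 was followed at 30 °C. Initial rates were corrected for non-enzymatic hydrolysis, measured with 1 mM aztreonam. Residual activity is the percentage of the untreated control. Three technical replicates, standard error.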

[6] = test system: Pseudomonas aeruginosa; assay: Inhibition of Pseudomonas aeruginosa PBP3 using bocillin FL as a fluorogenic substrate assessed as residual activity at 1 mM preincubated for 1 hr followed by substrate addition measured after 30 mins by fluorescence anisotropy assay relative to control; summary of the method: as §1
[7] = test system: Acinetobacter baumannii; assay: Inhibition of Acinetobacter baumannii PBP3 assessed as residual activity at 1 mM preincubated for 1 hr followed by substrate addition measured after 30 mins by fluorescence anisotropy assay relative to control; summary of the method: as §1
[8] = test system: Acinetobacter baumannii; assay: Antimicrobial activity against Acinetobacter baumannii ATCC 19606 assessed as bacterial growth inhibition incubated for 18 hrs by CLSI protocol based broth microdilution method; assay type: functional; conditions: ATCC 19606 = CIP 70.34 = JCM 6841
[9] = test system: Pseudomonas aeruginosa; assay: Inhibition of Pseudomonas aeruginosa PBP3 at 1 mM using bocillin FL as a fluorogenic substrate preincubated for 0 to 60 mins followed by substrate addition measured after 30 mins by fluorescence anisotropy assay; conditions: time 0-60 min
Summary of the method: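 PaPBP3 preincubated with compound for 0, 30 or 60 min before BOCILLIN FL was added to start the reaction. Otherwise the standard FA competition format: 60 nM protein, 30 nM BOCILLIN FL, pH 7 sodium phosphate with 0.01% Triton, 30 °C.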

[10] = test system: Haemophilus influenzae; assay: Antimicrobial activity against Haemophilus influenzae ATCC 49766 assessed as bacterial growth inhibition incubated for 18 hrs by CLSI protocol based broth microdilution method; assay type: functional
[11] = test system: Neisseria gonorrhoeae; assay: Inhibition of Neisseria gonorrhoeae PBP2 assessed as residual activity at 1 mM preincubated for 1 hr followed by substrate addition measured after 30 mins by fluorescence anisotropy assay relative to control; summary of the method: as §1
[12] = test system: Neisseria gonorrhoeae; assay: Antimicrobial activity against Neisseria gonorrhoeae ATCC 49226 assessed as bacterial growth inhibition incubated for 18 hrs by CLSI protocol based broth microdilution method; assay type: functional
[13] = test system: Escherichia coli; assay: Synergistic antimicrobial activity against Escherichia coli […] assessed as bacterial growth inhibition in presence of piperacillin incubated for 18 hrs by checkerboard titration method; assay type: functional, organism-based
[14] = test system: Pseudomonas aeruginosa; assay: Reversible inhibition of Pseudomonas aeruginosa PBP3 using nitrocefin as substrate assessed as increase in irreversibly bound ceftazidime IC50 by two-fold dilution assay; conditions: dose 150.0 µM
[15] = test system: Pseudomonas aeruginosa; assay: Synergistic antimicrobial activity against Pseudomonas aeruginosa PAO1 assessed as bacterial growth inhibition in presence of piperacillin incubated for 18 hrs by checkerboard titration method; assay type: functional, organism-based
[16] = test system: Haemophilus influenzae; assay: Inhibition of Haemophilus influenzae PBP3 assessed as residual activity at 1 mM preincubated for 1 hr followed by substrate addition measured after 30 mins by fluorescence anisotropy assay relative to control; summary of the method: as §1
[17] = test system: Escherichia coli; assay: Inhibition of Escherichia coli PBP3 assessed as residual activity at 1 mM preincubated for 1 hr followed by substrate addition measured after 30 mins by fluorescence anisotropy assay relative to control; summary of the method: as §1

| Compound | MIC [1] [mg/L] | MIC [2] [mg/L] | MIC [3] [mg/L] | Activity [6] [%] | further results |
| --- | --- | --- | --- | --- | --- |
| O=C(c1ccc2c(c1)B(O)OC2)N(Cc1ccccc1)Cc1ccccc1 | > 64 | > 64 | > 64 |  | Activity [4]: 87% |
| COC(=O)[C@H](NC(=O)c1ccc2c(c1)B(O)OC2)c1ccccc1 | > 64 | > 64 | > 64 |  | Activity [5]: > 90%; Activity [4]: > 90% |
| CN1CCN(C(=O)[C@@H](Cc2ccccc2)NC(=O)c2ccc3c(c2)B(O)OC3)CC1=O |  |  |  | > 90 |  |
| NC(=O)[C@H](NC(=O)c1ccc2c(c1)B(O)OC2CC(=O)O)c1ccccc1 (stereo partly specified) | > 64 | > 64 | > 64 |  | Activity [7]: 73%; MIC [8]: > 64 mg/L; inhibition [9]: inactive; MIC [10]: > 64 mg/L; Activity [11]: > 90%; MIC [12]: > 64 mg/L; Activity [13]: inactive; inhibition [14]: inactive; Activity [15]: inactive; Activity [16]: 32%; Activity [17]: > 90% |
| OB(O)c1cccc(-c2nnn[nH]2)c1 |  |  |  | 82 |  |
| O=C(O)C[C@@H]1OB(O)c2ccc(OCc3ccccc3)cc21 |  |  |  | 20 |  |

Second part, led by results:

| MIC [1] [mg/L] | MIC [2] [mg/L] | MIC [3] [mg/L] | Activity [6] [%] | Compound | further results |
| --- | --- | --- | --- | --- | --- |
|  |  |  | > 90 | CN1CCN(C(=O)CNC(=O)c2ccc3c(c2)B(O)OC3)CC1=O |  |
|  |  |  | > 90 | O=C1CN(C(=O)CNC(=O)c2ccc3c(c2)B(O)OC3)CCN1 |  |
| > 64 | > 64 | > 64 |  | CN1CCN(C(=O)CNC(=O)c2ccc3c(c2)B(O)OC3CC(=O)O)CC1=O (stereo unspecified) |  |
